Among the data in ChEMBL document CHEMBL1150426, “New C5-alkylated indolobenzazepinones acting as inhibitors of tubulin polymerization: cytotoxic and antitumor activities” (J Med Chem, 2008) are IC50 and Activity values, retold here.

One experiment relates to KB. Description: Cytotoxicity against human KB cells after 72 hrs. It counts as functional, cell-based. In short, it runs like this:
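KB cells in EMEM (4.5 g/L glucose, 10% FCS, 1% glutamine) seeded 5 × 10³/well, dosed after 24 h with compound in DMSO (<0.1%). 72 h exposure, then resazurin 2 h; fluorescence ex 560/em 590 nm. IC50 = 50% fluorescence decrease versus untreated; triplicate.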

The test system of a further experiment is MDA-MB-435. Briefly: Antiproliferative activity against human MDA-MB-435 cells after 72 hrs. The format is functional, cell-based. The note with it: MDA-MB-435, 72 h. An outline of the steps: (§1)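 Cells were seeded at 5 × 10³ per well and cultured for 24 h. Test compound in DMSO (under 0.1%) was then added for 72 h. Resazurin was added for 2 h, and fluorescence was read at ex 560 nm / em 590 nm. IC50 was taken as the concentration giving a 50% fall in fluorescence versus untreated cells. Runs were done in triplicate.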

Experiment [1] has as its system MDA-MB-231. Briefly: Antiproliferative activity against human MDA-MB-231 cells after 72 hrs. Particulars: MDA-MB-231, 72 h. The format is functional, cell-based. In short, it runs like this: as §1
The subject of another experiment is L1210. Description: Antiproliferative activity against mouse L1210 cells after 72 hrs. It counts as functional, cell-based. Particulars: L1210, 72 h. An outline of the steps:
as §1

Experiment [2] has as its system K562. Description: Antiproliferative activity against human K562 cells after 72 hrs. It counts as functional, cell-based. The note with it: K562, 72 h. In short, it runs like this: as §1
The test system of the next experiment is HT-29. Description: Antiproliferative activity against human HT29 cells after 72 hrs. It counts as functional, cell-based. The note with it: HT-29, 72 h. An outline of the steps:
as §1

Experiment [3] relates to K562. Briefly: Cell cycle arrest in human K562 cells assessed as accumulation at G2/M phase at 0.05 uM after 16 hrs by flow cytometry. The format is functional. An outline of the steps:
(§2)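 Exponentially growing K562 cells exposed to compound or DMSO for 6, 16 or 24 h; cell-cycle phase distribution determined by flow cytometry; data representative of three independent experiments.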
Background: Flow cytometry measures light scatter and fluorescence of single cells or particles in a stream.

For experiment [4], the system named is K562. Briefly: Cell cycle arrest in human K562 cells assessed as accumulation at G2/M phase at 0.5 uM after 6 hrs by flow cytometry. It counts as functional. An outline of the steps:
as §2

Experiment [5] relates to K562. Briefly: Cell cycle arrest in human K562 cells assessed as accumulation at S phase at 1 uM after 6 hrs by flow cytometry. The format is functional. An outline of the steps: as §2
The test system of experiment [6] is K562. Description: Cell cycle arrest in human K562 cells assessed as accumulation at G0/G1 phase at 1 uM after 16 hrs by flow cytometry. The format is functional. In short, it runs like this: as §2
Experiment [7] concerns K562. Briefly: Cell cycle arrest in human K562 cells assessed as accumulation at G0/G1 phase at 1 uM after 24 hrs by flow cytometry. The format is functional. In short, it runs like this:
as §2

The subject of another experiment is HCT-116. Briefly: Induction of apoptosis in human HCT116 cells assessed as activation of caspase 7 at 0.01 to 1 uM after 24 hrs by microtitre plate fluorimeter. It counts as functional, cell-based. An outline of the steps:
(§3)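 Cells seeded 5 × 10⁴/well, then after 24 h given compound at 1, 0.1 or 0.01 µM, or 0.1% DMSO as negative control, for 24 h. Caspase-3/7 substrate in homogeneous assay buffer added; fluorescence read at 527 nm after 1 h.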

The subject of experiment [8] is MDA-MB-231. Briefly: Induction of apoptosis in human MDA-MB-231 cells assessed as activation of caspase 3 at 0.01 to 1 uM after 24 hrs by microtitre plate fluorimeter. The format is functional, cell-based. In short, it runs like this:
as §3

The subject of experiment [9] is MDA-MB-231. Description: Induction of apoptosis in human MDA-MB-231 cells assessed as activation of caspase 7 at 0.01 to 1 uM after 24 hrs by microtitre plate fluorimeter. It counts as functional, cell-based. In short, it runs like this:
as §3

Experiment [10] relates to MDA-MB-231. Briefly: Effect on cell morphology in human MDA-MB-231 cells assessed as change in cell size and shape at 0.050 uM after 24 hrs. The format is functional, cell-based. An outline of the steps: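 MDA-MB231 cells on chamber slides treated 24 h at 50 nM, fixed in 3.7% formaldehyde, permeabilized with 0.1% Triton X-100. Stained for β-tubulin (Alexa 488 secondary), actin (Alexa 546 phalloidin) and nuclei (Hoechst 33342); imaged by fluorescence microscopy at 60× and 100×.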

For a further experiment, the system named is MCF7. Description: Cell cycle arrest in human MCF7 cells assessed as accumulation at G2/M phase at 0.05 uM after 24 hrs by flow cytometry.

Activity calls are given as the source filed them. No cut-off for these calls is given here.

With `CC[C@@H]1NC(=O)c2[nH]c3ccccc3c2-c2ccccc21`, the IC50 – broadly, the concentration at which inhibition is half-maximal – in the experiment on KB worked out at 37 nM; in the experiment with MDA-MB-435 it was 70 nM; in the experiment on MDA-MB-231 [1], 30 nM; in the experiment on L1210, 34 nM; with K562 [2], 70 nM; in the experiment on HT-29, 42 nM. Besides, the Activity was determined as 1.1% in the experiment with K562 [3]; 32% with K562 [4]; 91.1% with K562 [5]; 2.4% in the experiment on K562 [6]; 7.6% in the experiment on K562 [7]; 65.6% in the experiment on MCF7. Moreover, the result with HCT-116, in the experiment with MDA-MB-231 [8], with MDA-MB-231 [9] and with MDA-MB-231 [10] was Active.
